Screening data as filed in PubChem BioAssay.
HIV Env fusion – HIV envelope-mediated fusion inhibition; HeLa-JRFL Env/CEM21 cell fusion, luciferase; AID 651610; inhibition, % at 12.3 µM; 360,000 compounds, 1.1% hits;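 active = mean replicate inhibition score of at least 50 and every replicate individually at or above 50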;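 also: 0% = plate neutral controls and 100% = maraviroc near 300 nM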
PGC1a acetyl inh – lowers PGC1a acetylation signal in U2OS cells; inhibition, % at 15.6 µM; AlphaScreen anti-acetyl-lysine; with virally co-expressed GCN5 acetyltransferase; 350,000 compounds, 0.17% hits;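 active = every replicate shows inhibition of at least 40%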;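 also: 0% = neutral control wells and 100% = positive control wells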
EWS-Fli inh – blocks EWS/Fli oncoprotein-driven transcription; A673 NR0B1-luciferase reporter, viability-normalised; inhibition, % at 12.6 µM; 350,000 compounds, 0.67% hits; AID 651661;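 active = mean inhibition of at least 50% after viability correction, with every replicate also passing that limit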;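 also: firefly luciferase signal divided by Alamar Blue viability fluorescence both relative to DMSO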
CFTR F508del cor – correctors of CFTR F508del function in bronchial epithelial cells. CFBE cells, YFP halide quenching; stimulated with forskolin plus potentiator P3; % fluorescence drop versus neutral controls. AID 720511. 350,000 compounds, 0.36% hits. activity (quench increase), % at 7.58 µM;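 active = mean added fluorescence quench of at least 8% versus neutral control, with both replicates also reaching 8%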;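 also: cells transiently co-express mutant CFTR-F508del with the halide-sensitive YFP; corrector assay measuring rescue of mutant channel to the surface after 24 h compound exposure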
FN deposition inh – fibronectin deposition inhibition. 350,000 compounds, 0.086% hits. AH1F fibroblasts, Alexa488-fibronectin deposition fluorescence, overnight. inhibition, % at 12.6 µM;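 active = mean inhibition across replicates of 30% or more, regardless of how many single replicates reach that level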;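 also: positive control wells lacked labelled fibronectin entirely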
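Assay system: AH1F fibroblast monolayer, labelled fibronectin deposition. Amount: 10000 cells per well. Also added: labelled fibronectin 24 nM. Compound: single-point pinned compound. Incubation: cell attachment 1 h, compound and FN exposure overnight. Detection: fluorescence after three HBSS washes, excitation 485 nm, emission 525 nm. Read-out: inhibition of fibronectin deposition signal.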
PAX8 reporter – PAX8 transcriptional activity inhibition; inhibition, % at 12.6 µM; 360,000 compounds, 1.2% hits; RMG-I TPO-luciferase reporter, SteadyGlo, 24 h; AID 652154;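 active = mean replicate inhibition at least 60% with every replicate also reaching 60%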;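 also: luciferase light reporting Pax8 driven TPO promoter activity; plate controls were median of neutral control wells for no effect and mitoxantrone controls for full effect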
Numbers without * were called inactive; [ ] = remark or other dose. Most compounds without a hit are left out; they make up all but 2.3% or so of the library.

What do the screens show for `CCOC(=O)c1c(C)[nH]c(C2=NNC(=Nc3ccccc3OC)SC2)c1C`?
HIV Env fusion: -117.6; PGC1a acetyl inh: -6.8; EWS-Fli inh: -55.1; CFTR F508del cor: 2.4; FN deposition inh: -6.4; PAX8 reporter: 74.2*

Results for O=C1C2C3C=CC(C4CC34)C2C(=O)N1/N=C/c1c[nH]c2ccccc12 (stereo unspecified) ?
HIV Env fusion: -71.7; PGC1a acetyl inh: 106.0*; EWS-Fli inh: -39.6; CFTR F508del cor: 1.9; FN deposition inh: -8.1; PAX8 reporter: -54.2

Results for Cc1ccc(C2=NN(C(=O)CCl)C(c3cccs3)C2)o1 (stereo unspecified) ?
HIV Env fusion: -15.2; EWS-Fli inh: 47.5; FN deposition inh: 1.5; PAX8 reporter: 65.4*

What do the screens show for `CCNC(=O)[C@@H]1[C@@H](CO)[C@@H]2Cn3c(ccc(-c4ccc(OC)cc4)c3=O)[C@@H]2N1Cc1ccccc1`?
PGC1a acetyl inh: 2.8; EWS-Fli inh: 4.2; CFTR F508del cor: 1.0; PAX8 reporter: 12.2

How did COc1ccc(C[C@@H]2CCn3cc(nn3)COCCNC2=O)cc1 do in these assays?
FN deposition inh: 4.7

How did C[C@H](CO)N1C[C@H](C)[C@H](CN(C)C(=O)Cc2ccccc2)OCCCC[C@H](C)Oc2ccc(NC(=O)C3CCCCC3)cc2C1=O do in these assays?
HIV Env fusion: -10.1[16.7 µM]; PGC1a acetyl inh: -9.5; EWS-Fli inh: -6.4; CFTR F508del cor: -0.2; PAX8 reporter: 9.6

How did C[C@@H]1CN([C@H](C)CO)C(=O)c2cc(NC(=O)Cc3ccccc3)ccc2O[C@@H]1CN(C)S(C)(=O)=O do in these assays?
HIV Env fusion: 0.7[16.7 µM]; PGC1a acetyl inh: 5.2; EWS-Fli inh: 1.7; CFTR F508del cor: 8.0*; FN deposition inh: -2.7; PAX8 reporter: -0.9

Results for O=C(c1ccco1)N1CCN(C(=O)N2c3ccccc3Sc3ccccc32)CC1 ?
PGC1a acetyl inh: -59.8; EWS-Fli inh: 54.3*; CFTR F508del cor: 5.8

What do the screens show for `COCCn1c(=S)[nH]c2cc(C(=O)N3CCN(Cc4ccc5c(c4)OCO5)CC3)ccc2c1=O`?
HIV Env fusion: 86.4*; FN deposition inh: 0.4; PAX8 reporter: 55.9

How did COc1ccc(OCCC(=O)OCC(=O)Nc2cccc(S(=O)(=O)N3CCOCC3)c2)cc1 do in these assays?
HIV Env fusion: -7.8; EWS-Fli inh: 0.3; CFTR F508del cor: 0.6; FN deposition inh: 7.0; PAX8 reporter: 13.1

How did CCOC(=O)c1c(NC(=O)/C=C\C(=O)O)sc(C)c1-c1ccccc1 do in these assays?
HIV Env fusion: -23.8; PGC1a acetyl inh: 11.9; EWS-Fli inh: 16.8; CFTR F508del cor: 2.1; FN deposition inh: -3.6; PAX8 reporter: -1.7

How did Cn1cnc(S(=O)(=O)N2CCN(c3ccc(Cl)cc3)CC2)c1 do in these assays?
HIV Env fusion: 11.9; EWS-Fli inh: -4.6; CFTR F508del cor: -4.3; FN deposition inh: 5.4; PAX8 reporter: -7.5

How did C[C@H]1CN([C@@H](C)CO)C(=O)CCCn2nncc2CO[C@@H]1CN(C)C(=O)Nc1ccc(-c2cccs2)cc1 do in these assays?
PGC1a acetyl inh: -5.7; EWS-Fli inh: -10.2; CFTR F508del cor: -1.2; FN deposition inh: 2.2; PAX8 reporter: 75.6*

Results for CC(C)Oc1ccc(S(=O)(=O)N2CCOCC2)cc1NC(=O)CCCSc1ccccc1 ?
HIV Env fusion: 10.4; EWS-Fli inh: 5.1; CFTR F508del cor: 8.4*; FN deposition inh: -3.7; PAX8 reporter: 9.1

Results for CCCNC(=O)[C@@H]1[C@@H](CO)[C@@H]2Cn3c(ccc(-c4ccncc4)c3=O)[C@H]1N2Cc1ccccc1F ?
HIV Env fusion: 2.9[16.7 µM]; EWS-Fli inh: -8.2

What do the screens show for `CCOC(=O)c1c(NC(=O)c2ccco2)sc2c1CCCCC2`?
PGC1a acetyl inh: 4.6

How did Cc1cnc(NC(=O)CN2C(=O)C3CC=CCC3C2=O)s1 (stereo unspecified) do in these assays?
HIV Env fusion: -22.8; FN deposition inh: -4.3
